MEKK2mut PB1 HTS – signal of MEK5 binding to mutant human MEKK2 PB1 domain | bead flow cytometry, Alexa488-MEK5 binding to MEKK2 mutant | percent response, % at 10 µM | 0.35% of 290,000 active; in the data active = percent response above about 24%, passing the limit was not always enough
MEKK3 PB1 HTS – raises or lowers MEK5 binding to the human MEKK3 PB1 domain; binding response (% of control), % at 10 µM; Q99759; bead-based flow cytometry, Alexa488-MEK5 binding to MEKK3; actives lie on both sides; 0 = blocked by unlabeled MEK5, 100 = vehicle; AID 1529; 1.4% of 290,000 active;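 active = binding response more than 3 SD above or below the average of its plate-row segment, actives on both sides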;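 also: Alexa488 bead fluorescence after subtracting the streptavidin-only scavenger bead signal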
Target sequence (Q99759 whole entry, looked up, the tested form may be a part): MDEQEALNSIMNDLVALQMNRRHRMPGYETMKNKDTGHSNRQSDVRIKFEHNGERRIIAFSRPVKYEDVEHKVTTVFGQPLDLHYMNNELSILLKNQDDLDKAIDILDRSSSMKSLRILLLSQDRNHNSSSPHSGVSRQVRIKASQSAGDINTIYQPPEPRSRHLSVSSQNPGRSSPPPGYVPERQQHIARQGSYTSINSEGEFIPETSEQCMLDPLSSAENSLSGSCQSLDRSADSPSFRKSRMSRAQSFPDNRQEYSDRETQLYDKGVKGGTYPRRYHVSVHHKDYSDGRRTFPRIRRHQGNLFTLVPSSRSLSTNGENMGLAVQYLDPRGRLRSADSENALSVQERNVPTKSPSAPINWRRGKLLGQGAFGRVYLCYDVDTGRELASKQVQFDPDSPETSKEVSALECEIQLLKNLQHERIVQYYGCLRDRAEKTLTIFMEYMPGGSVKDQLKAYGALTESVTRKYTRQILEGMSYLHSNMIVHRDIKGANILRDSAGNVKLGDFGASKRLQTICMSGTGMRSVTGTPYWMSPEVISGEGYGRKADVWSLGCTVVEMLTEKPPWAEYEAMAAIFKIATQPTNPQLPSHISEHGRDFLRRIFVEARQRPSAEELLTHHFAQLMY
Apaf1 inhib – inhibitors of human Apaf-1 apoptosome; O14727; reconstituted apoptosome caspase-3 activity, DEVD-Rh110 fluorescence; inhibition, % at 20 µM; 0.71% of 330,000 active; AID 489030; active = inhibition of at least 40% at 20 µM;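 also: plate controls were DMSO wells for no effect and DEVD-CHO caspase inhibitor wells for full effect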
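Material: reconstituted apoptosome with Apaf-1, cytochrome c, caspase-9, procaspase-3, dATP / Buffer or medium: pH 7.5 Hepes buffer with CHAPS, BSA, DTT / Also added: cytochrome c with DEVD-Rh110 / Schedule: compound with Apaf-1, dATP, procaspase-3 30 min, then 50 min reaction, room temperature / Technique: rhodamine 110 fluorescence at Ex 480/Em 540 nm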
UBC13 inh – blocks human UBC13 polyubiquitin chain formation; P61088; TR-FRET; inhibition, % at 20 µM; 0.47% of 330,000 active; AID 485273; in the data active = inhibition above about 45%, passing the limit was not always enough
MEKK2 WT-MEK5 – raises or lowers MEK5 binding to wildtype human MEKK2 PB1 domain | Q9Y2U5 | bead flow cytometry, Alexa488-MEK5 binding to MEKK2 WT; actives lie on both sides | binding response (% of control), % at 10 µM | 1.1% of 290,000 active | AID 1531; in the data active = binding response below about 67% or above about 130%
PREPL inh – human PREPL enzyme inhibition | 0.68% of 320,000 active | recombinant PREPL, fluorescence polarization activity-based probe | inhibition, % at 5.96 µM | Q4J6C6;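 also: 0% = enzyme with DMSO and 100% = wells lacking enzyme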
PREPL confirm – confirmation of human PREPL enzyme inhibitors | shares compounds with PREPL inh | recombinant PREPL, fluorescence polarization activity probe | inhibition, % at 5.96 µM | 67% of 2,000 active | AID 2803;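 also: 0% = protein with DMSO and 100% = wells lacking protein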
Active calls of the source: *; ? = inconclusive; . = no result shown; [ ] = another dose, or the depositor's remark. Hits are enriched below; roughly 3.1% of the tested compounds scored in any of these assays. Rule as the data show it, unless noted: active = inhibition above about 43%; inactive = the rest.

SMILES	MEKK2mut PB1 HTS	MEKK3 PB1 HTS	Apaf1 inhib	UBC13 inh	MEKK2 WT-MEK5	PREPL inh	PREPL confirm
Nc1c(S(=O)(=O)O)cc(NC(=O)c2ccccc2)c2c1C(=O)c1ccccc1C2=O	3	106	25	-42	101	65*	55*
Nc1cc([N+](=O)[O-])cc2oc(-c3ccccc3)cc12	-2	103	17	-146	104	53*	54*
Nc1cccc2nc3ccccc3cc12	3	100	-3	-16	108	-4	.
O=C(COc1ccc2ccc(=O)oc2c1)Nc1ccc(CCO)cc1	1	98	-3	0	99	-9	.
CCCCNC(=O)C1CCN(c2nc(C)cc(C)n2)CC1	2	104	-5	-1	107	6	.
CN1CCN(c2ccc(NC(=O)COc3cccc4ccccc34)cc2)CC1	-1	101	10	13	109	55*	57*
C=CC[n+]1c(/C=C2\C=Cc3cc(C)ccc3N2CC)ccc2ccccc21	6	100	14	-145	98	46*	60*
COc1ccc2c(c1)c(C(O)CN1CCN(Cc3ccc4c(c3)OCO4)CC1)c(C)n2C (centres undefined)	7	106	0	12	112	47*	32
Cc1ccc(NC(=O)Cn2c(-c3ccc(F)cc3)cnc2SCC(=O)Nc2c(C)cccc2C)cc1	1	97	9	-7	100	47*	13
CCC(=O)N1CCN(c2ccc(NC(=O)COc3ccc(CC)cc3)cc2)CC1	-3	100	13	-3	96	45*	48*
N#C/C(=C\c1ccc(N2CCCC2)c([N+](=O)[O-])c1)c1nc2ccccc2[nH]1	3	102	24	-98	103	23	.
Cc1cc(C)nc(SCC(=O)NCc2ccco2)n1	19	104	-7	-1	104	-1	.
O=c1cc(-c2ccc(O)cc2)oc2c(-c3c(O)cc(O)c4c(=O)cc(-c5ccc(O)cc5)oc34)c(O)cc(O)c12	.	.	-12	-14	.	51*	15
C=CCn1c(SCc2ccccc2Cl)nnc1-c1sc2nc(C)cc(C)c2c1N	-3	100	17	3	96	47*	42
CCc1ccc(NC(=O)COC(=O)Cn2cnc3ccccc32)cc1	.	.	12	?	.	.	.
COCCN(C(=O)COC(=O)/C=C/c1cccc(C(F)(F)F)c1)c1c(N)n(CC(C)C)c(=O)[nH]c1=O	.	.	-2	7	.	6	.
NC(=O)c1ccc[n+](CC(=O)Nc2ccccc2C(=O)O)c1	14	106	4	-1	107	7	.
CC(C)NC(=O)c1ccc(NC(=O)CC2SC(N3CCCCC3)=NC2=O)cc1 (centres undefined)	.	.	-6	2	.	80*	18
CCOc1ccc(CNC2CCCc3ccccc32)cc1 (centres undefined)	-11	55	9	4	72	21	.
O=C(COc1ccc(Cl)cc1)Nc1cc2c3c(c1)CC(=O)N3CCC2	.	.	15	2	.	47*	35
O=C(CSc1ccc(Cl)cc1)Nc1ccc(N2CCN(C(=O)c3ccco3)CC2)cc1	2	103	14	4	100	48*	49*
O=C(C[C@H]1C/C=C\CC[C@@H](Cc2ccc(F)cc2)C(=O)OC[C@H]2CCCN2C1=O)N[C@@H](CO)Cc1ccccc1	.	.	22	4	.	53*	54*
CN(CC(O)COCc1ccccc1F)C1CCCCC1 (centres undefined)	-1	102	-11	-13	104	44*	22
CCCCNC(=S)N(CCN(CC)CC)Cc1cc2cc3c(cc2[nH]c1=O)OCCO3	11	101	5	-2	112	22	.
CCCCCCCCNC(=O)c1ccc(C)cc1	0	98	14	-5	102	-9	.
SMILES	MEKK2mut PB1 HTS	MEKK3 PB1 HTS	Apaf1 inhib	UBC13 inh	MEKK2 WT-MEK5	PREPL inh	PREPL confirm
C/C(=N/NC(=O)CN(c1ccccc1)S(=O)(=O)c1ccccc1)c1ccccc1O	-2	88	11	-17	93	-105	.
Cc1cc2cc(CNC(=O)c3ccc(Br)o3)ccc2[nH]1	1	68	28	-11	53*[inhibitor]	53*	24
Cc1ccc(C)c(N=Nc2ccc(O)c3ncccc23)c1	-10	102	-8	-150	84	4	.
COc1ccc(C(=O)CN2C(=O)NC3(CCCCCC3)C2=O)c(OC)c1	.	.	4	0	.	-9	.
CC(C)Cc1nnc(NC(=O)CCC(=O)NC2CCCCC2)s1	2	104	-10	7	103	3	.
Cc1c(C#N)c(NC(=O)CCl)n(Cc2cccs2)c1C	-1	102	6	-7	102	8	.
O=C(OCC(=O)N1CCc2ccccc21)c1ccc([N+](=O)[O-])o1	.	.	15	33	.	13	.
O=C(Cc1ccc(S(=O)(=O)N2CCOCC2)s1)Nc1cc(Cl)ccc1Cl	.	.	1	35	.	7	.
c1ccc(CN2CCN(c3nc(N4CCOCC4)c4ccccc4n3)CC2)cc1	1	98	6	4	104	46*	39
COC1OC(COC(=O)c2ccccc2)C(OC(=O)c2ccccc2)C1OC(=O)c1ccccc1 (centres undefined)	-7	97	17	-9	95	-4	.
CCN(CC)c1ccc(-c2nn3c(-c4ccccc4OC)nnc3s2)cc1	-11	91	30	18	88	57*	39
O=C(C1COc2ccccc2O1)N1CCc2ccccc2C1 (centres undefined)	6	115	19	1	111	-6	.
Cn1c(NNC(=O)c2c(F)cccc2F)cc(=O)n(C)c1=O	-4	101	-13	-19	100	6	.
O=C(Cc1cccc2ccccc12)Nc1nnc(-c2cccc([N+](=O)[O-])c2)s1	8	82	10	-28	79	46*	28
CN1C(=O)NC(c2ccccc2[N+](=O)[O-])C2=C1CCCC2=O (centres undefined)	0	103	21	-39	98	77*	14
O=C(NCCc1c[nH]c2ccccc12)OCCCCOC(=O)NCCc1c[nH]c2ccccc12	.	.	18	45	.	61*	30
COC(=O)CCC(=O)OC1(C)C(=O)C2=CN(Cc3ccccc3)C(c3ccc(OC)cc3)=CC2=C(Br)C1=O (centres undefined)	-4	90	31	-85	-6.0*	46*	42
COc1ccc(Br)cc1CNC(=O)CN1C(=O)C(c2ccccc2)Oc2cccnc21 (centres undefined)	0	100	-11	-9	95	1	.
CN(C)S(=O)(=O)c1ccc(C(=O)NCc2nnc(SCC(=O)c3ccccc3)o2)cc1	1	97	2	-5	100	3	.
O=c1cc(CN2CCCc3ccccc32)nc2sccn12	-15	84	14	2	83	51*	19
COc1ccc(-c2oc3ncn(CCN4CCOCC4)c(=N)c3c2-c2ccc(OC)cc2)cc1	4	100	37	21	124	48*	35

Assay outcomes as filed in PubChem BioAssay.
